Assay outcomes deposited in PubChem BioAssay by several laboratories.
Only some compounds are listed: those with a hit (about 5.7% of all), similar ones and a draw of the others.
Mdm2 MdmX PPI – disrupts the human Mdm2-MdmX interaction; 3% of 330,000 active; O15151+Q00987; SaOS-2 split-luciferase Mdm2/MdmX complementation, luminescence; inhibition, % at 8 µM; AID 485346;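 active = inhibition of at least 50% at 8 µM in the primary screen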
Target sequence (O15151 whole entry, looked up): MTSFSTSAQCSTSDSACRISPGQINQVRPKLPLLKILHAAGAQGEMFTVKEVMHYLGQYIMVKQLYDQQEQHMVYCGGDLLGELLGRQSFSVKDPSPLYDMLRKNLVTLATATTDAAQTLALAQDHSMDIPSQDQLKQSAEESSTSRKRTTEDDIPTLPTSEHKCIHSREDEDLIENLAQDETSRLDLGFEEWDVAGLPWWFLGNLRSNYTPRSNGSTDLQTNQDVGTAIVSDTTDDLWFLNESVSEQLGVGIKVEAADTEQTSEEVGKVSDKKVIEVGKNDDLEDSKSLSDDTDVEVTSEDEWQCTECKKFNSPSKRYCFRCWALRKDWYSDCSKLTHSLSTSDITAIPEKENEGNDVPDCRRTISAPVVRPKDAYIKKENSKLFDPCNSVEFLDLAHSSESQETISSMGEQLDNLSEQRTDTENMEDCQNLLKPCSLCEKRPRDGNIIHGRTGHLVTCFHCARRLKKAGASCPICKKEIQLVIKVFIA
Target sequence (Q00987 whole entry, looked up): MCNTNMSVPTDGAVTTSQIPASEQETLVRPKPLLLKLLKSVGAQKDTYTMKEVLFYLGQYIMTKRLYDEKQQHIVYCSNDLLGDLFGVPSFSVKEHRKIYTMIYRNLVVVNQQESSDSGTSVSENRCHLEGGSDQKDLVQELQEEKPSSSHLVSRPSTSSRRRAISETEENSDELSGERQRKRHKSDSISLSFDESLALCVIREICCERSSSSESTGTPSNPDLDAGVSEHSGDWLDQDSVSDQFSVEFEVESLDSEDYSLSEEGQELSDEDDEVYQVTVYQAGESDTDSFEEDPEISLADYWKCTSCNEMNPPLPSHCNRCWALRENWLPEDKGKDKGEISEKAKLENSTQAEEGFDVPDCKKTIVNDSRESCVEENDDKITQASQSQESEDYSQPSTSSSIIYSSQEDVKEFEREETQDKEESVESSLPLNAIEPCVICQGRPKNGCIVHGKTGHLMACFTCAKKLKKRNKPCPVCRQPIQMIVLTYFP
SKKanGAS inh – blocks kanamycin growth of S. pyogenes SKKanGAS strain; AID 1662; inhibition, % at 7.5 µM; 1.3% of 300,000 active; BacTiter-Glo, 6 h;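 active = mean replicate score, as percent of positive control median, at least 50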;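 also: strain carries kanamycin resistance gene driven by streptokinase promoter and grows in 40 µg/ml kanamycin; loss of luminescence reflects streptokinase promoter inhibition or plain growth inhibition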
Beta apoptosis – beta cell apoptosis inhibition; INS-1E cytokine-induced death, ATP luminescence, 48 h; percent of positive-control rescue, neutral wells zero; protection from apoptosis, % (no concentration beside the values); 0.8% of 300,000 active;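 active = Every replicate reaches about 75%, or at least half do and their mean reaches it too, limit read from the data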;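 also: higher means more ATP so stronger rescue from cytokine killing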
Calb FLC – affects C. albicans growth with fluconazole. 0.57% of 300,000 active. growth inhibition, % (test concentration not listed). AID 1979. C. albicans CaCi-2 (fluconazole-resistant clinical isolate) + fluconazole, Alamar Blue growth, 48 h;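 active = growth inhibition above about 58% in most replicates, limit read from the data, passing the limit was not always enough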;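 also: all wells also contain fluconazole at 8 µg/ml as a sub-toxic cotreatment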
CSC inhib – cancer stem cell inhibition; 1.1% of 300,000 active; cancer stem cell-like cells viability, luminescence; inhibition, % at 7.5 µM; in the data active = inhibition above about 75%; tested in HMLE shEcad cells
T cruzi repl – T. cruzi replication inhibition | inhibition, % (concentration not given with the values) | 1.4% of 300,000 active | AID 1885 | T. cruzi beta-gal in NIH3T3, luminescence, 90 h;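 active = mean inhibition across valid replicates above about 55%, limit read from the data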;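 also: signal also drops with host cell toxicity which is not excluded here; higher percent means less beta-gal luminescence so fewer parasites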
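System – NIH/3T3 host cells with β-galactosidase reporter T. cruzi · Doses – single 50 nL compound addition per well in DMSO · Reagent – 5000 T. cruzi trypomastigotes/well · Medium – Low-serum DMEM with 2% FBS · Timing – ≥90 h infection period, 3 h prior cell attachment · Evaluation – parasite load inhibition, % · Technique – GalScreen luminescence, 60 min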
A number is an active result; – = inactive; · = no result shown.

SMILES | Mdm2 MdmX PPI | SKKanGAS inh | Beta apoptosis | Calb FLC | CSC inhib | T cruzi repl
CC(C)OP(=O)(c1ccc(N(C)C)cc1)C(O)c1ccccc1 (stereo not given) | – | – | – | 98 | – | –
Cc1ccc(NC(=O)COc2ccc(/C=N/NC(=O)CSCc3ccccc3)cc2)cc1 | – | – | – | – | – | –
COc1cc(OC)cc(C(=O)NC(=S)NNC(=O)[C@H]2C[C@@H]2c2ccccc2)c1 | – | 105 | – | – | – | –
C=CC[C@H](CC(=O)NCCO)C(=O)N[C@@H](COC(=O)[C@@H](CC=C)Cc1ccc(F)cc1)Cc1ccccc1 | – | · | – | · | · | ·
COc1cccc(NC(=S)NC(=O)/C=C/c2ccc(F)cc2)c1 | – | – | – | – | – | –
CCC(c1nnc(SCC(=O)Nc2cc(S(C)(=O)=O)ccc2Cl)n1Cc1ccccc1)N(C)C (stereo not given) | – | – | – | – | – | –
CSc1ccc(CNC(=O)Cc2ccc(NC(=O)C3=C(C)OCCS3)cc2)cc1 | – | – | – | – | – | –
Cn1c(NCc2ccco2)nc2c1c(=O)n(Cc1ccc(Cl)c(Cl)c1)c(=O)n2C | – | 58.7 | – | – | – | ·
Cc1cccc(NC(=S)N/N=C(\c2ccccc2)C(C)C)c1 | – | 69 | – | 102 | – | –
CCCCCCSc1cc(-c2nc3cnccn3c2NCCCC)ccc1OC | – | · | – | · | 104.8 | ·
Cc1cccc(N2CCN(C(c3ccncc3)c3nnnn3C(C)(C)C)CC2)c1C (stereo not given) | – | – | – | – | – | 64.3
CSc1ncc2c(n1)-c1cc(C)ccc1SC2 | – | – | – | – | · | 75
Cc1ccc(OCc2ccc(C(=O)N3CCOCC3)cc2)cc1C | – | – | – | – | – | –
Cc1nc2c3cnn(-c4ccccc4)c3ncn2n1 | – | – | – | – | – | –
CCc1c(C)nc2cc(-c3cc(OC)cc(OC)c3)nn2c1N1CCCC1 | – | – | – | – | 83 | –
CCOC(=O)c1cc([N+](=O)[O-])c([N+](=O)[O-])cc1NC(C)=O | · | – | – | 106.4 | – | –
Cc1ccc(OCCOCCN2CCCC2)c(Br)c1 | – | – | – | – | – | 56.7
O=C(c1cc(-c2ccccc2)nc2ccccc12)N1N=C(C(F)F)CC1(O)C(F)F (stereo not given) | – | – | – | – | – | –
Cc1ccc(S(=O)(=O)NCC(=O)OCC(=O)N2C(C)CCCC2C)cc1 (stereo not given) | – | · | – | · | – | ·
Cc1ccc(NC(=O)CNC(=O)c2ccc(Oc3ccccc3)cc2)nc1 | – | – | · | 89 | – | –
O=C(COc1ncnc2ccccc12)NC1CCCCC1 | – | · | – | · | – | ·
CCCNC(=O)C12CCC(C)(c3nc4cc(C)c(C)cc4nc31)C2(C)C (stereo not given) | – | · | – | 110.3 | – | ·
COCCNc1cc(C)nc2cc(-c3ccc(C)cc3)nn12 | – | – | – | – | – | –
Cc1cc(C(=O)N/N=C/c2ccc(C)s2)n[nH]1 | – | – | – | – | · | –
C=C1CN(Cc2ccccc2)S(=O)(=O)c2ccccc21 | – | – | · | – | – | –
SMILES | Mdm2 MdmX PPI | SKKanGAS inh | Beta apoptosis | Calb FLC | CSC inhib | T cruzi repl
CN(C(=O)COn1nnc2ccc(Cl)cc21)C1CCS(=O)(=O)C1 (stereo not given) | – | · | – | · | – | ·
CC(=O)Nc1ccc2nc(NC(=O)c3ccc([N+](=O)[O-])s3)sc2c1 | – | – | – | – | – | 56.1
CC1CN(CC(O)COC(c2ccc(Cl)cc2)c2ccc(Cl)cc2)CC(C)O1 (stereo not given) | – | – | 106 | – | – | –
COC(=O)CC1C(=O)NCCN1C(=O)c1ccc([N+](=O)[O-])cc1 (stereo not given) | – | – | – | – | – | –
O=C(CNC(=O)c1ccc(Cl)cc1Cl)OCn1nnc2ccccc2c1=O | – | – | – | – | – | –
CCOCCCNC(=O)c1ccc(N(C)S(=O)(=O)c2ccc(OC)cc2)cc1 | – | · | – | 106 | – | –
COn1c(-c2ccc(Cl)cc2)nc2ncccc21 | – | – | – | – | – | –
O=C(NCC(c1ccco1)N1CCc2ccccc2C1)C(=O)Nc1cc(F)ccc1F (stereo not given) | – | – | – | – | – | –
CCc1nnc(NC(=O)c2ccc(S(=O)(=O)N(C)c3ccccc3)cc2)o1 | – | 52.1 | – | – | – | –
